Results as given in article PMC8542630 (Cell chemical biology, 2021).

Tests used:
[1] = target: GFP-Sc-Dyn AAA3 E/Q (E2488Q); assay: NADH-coupled steady-state ATPase assay, GFP-Sc-Dyn AAA3 E/Q mutant; type: biochemical, S. cerevisiae; conditions: 1 mM MgATP, n=3
[2] = target: GFP-Sc-Dyn AAA3 E/Q (E2488Q) (Saccharomyces cerevisiae, UniProt P36022, E2488Q); assay: as above; type: biochemical, S. cerevisiae
[3] = target: GFP-Sc-Dyn AAA4 E/Q (E2819Q); assay: NADH-coupled steady-state ATPase assay, GFP-Sc-Dyn AAA4 E/Q mutant; type: biochemical, S. cerevisiae; conditions: 1 mM MgATP, n=3
[4] = target: T1, GFP-Sc-Dyn AAA4 E/Q (E2819Q) (Saccharomyces cerevisiae, UniProt P36022, E2819Q); assay: as above; type: biochemical, S. cerevisiae
Sc-DynGST = Sc-DynGST (Saccharomyces cerevisiae, UniProt P36022); assay: Single-molecule motility assay; type: biochemical, S. cerevisiae
GFP-Sc-Dyn = GFP-Sc-Dyn (Saccharomyces cerevisiae, UniProt P36022); assay: Microscale thermophoresis; type: binding, S. cerevisiae; conditions: for FNorm, GFP-Sc-Dyn (MST) / ΔFNorm, GFP-Sc-Dyn (MST): mean ± SD; for FNorm, GFP-Sc-Dyn (MST): n=3; for ΔFNorm, GFP-Sc-Dyn (MST): absence of AMPPNP, n=5
[5] = target: T1, GFP-Sc-Dyn AAA4 E/Q (E2819Q); assay: Microscale thermophoresis; type: binding, S. cerevisiae
Sc-Dyn-lyso = Sc-Dyn-lyso (Saccharomyces cerevisiae, UniProt P36022); assay: NADH-coupled steady-state ATPase assay, Sc-Dyn-lyso; type: biochemical, S. cerevisiae
Outline: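 Ten-dose DMSO serial dilution of test compound (stock top 4 mM) was preincubated 10 min at RT. MgATP (10 mM stock) started the reaction, and NADH fluorescence slopes were converted via an ADP standard curve.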

Xl-katanin = Xl-katanin (Xenopus laevis, UniProt Q9PUL2); assay: NADH-coupled steady-state ATPase assay, Xl-katanin; type: biochemical, X. laevis
Outline: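 Recombinant Xl-katanin (50 nM; E. coli, MBP-trap, MonoQ and gel filtration) in 25 mM K-HEPES pH 7.5, 70 mM KCl, 20 mM (NH4)2SO4, 5 mM MgCl2, 2.5 mM DTT, 0.01% Triton X-100 plus NADH-coupled regeneration mix. After 10 min RT preincubation with test compound, MgATP started the reaction. The fluorescence decrease rate (340/440 nm) was converted to ATPase rate using an ADP standard curve.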

Hs-FIGL1 = target: T2, Hs-FIGL1 (Homo sapiens, UniProt Q6PIW4); assay: NADH-coupled steady-state ATPase assay, Hs-FIGL1; type: biochemical, H. sapiens
T2 sequence (Q6PIW4 288-674): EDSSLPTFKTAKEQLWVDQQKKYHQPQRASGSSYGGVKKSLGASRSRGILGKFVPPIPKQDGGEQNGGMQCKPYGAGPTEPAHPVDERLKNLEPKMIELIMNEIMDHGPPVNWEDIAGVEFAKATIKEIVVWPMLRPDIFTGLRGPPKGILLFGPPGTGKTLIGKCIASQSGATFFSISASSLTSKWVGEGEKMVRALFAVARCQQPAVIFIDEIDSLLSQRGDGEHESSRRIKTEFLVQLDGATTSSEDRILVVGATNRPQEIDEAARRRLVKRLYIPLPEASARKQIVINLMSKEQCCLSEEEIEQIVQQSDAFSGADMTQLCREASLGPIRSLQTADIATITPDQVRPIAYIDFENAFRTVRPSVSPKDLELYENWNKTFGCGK
Outline: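 Recombinant Hs-FIGL1 (50 nM; E. coli-expressed) in 25 mM Na-MES pH 6.5, 70 mM KOAc, 20 mM (NH4)2SO4, 5 mM Mg(OAc)2, 1 mM TCEP, 0.01% Triton X-100, with NADH/PEP/pyruvate kinase/lactate dehydrogenase coupling system. Protein preincubated 10 min at RT with test compound, then MgATP added. NADH fluorescence (ex 340, em 440 nm) slope converted to ATPase rate with an ADP standard curve.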

Mm-VCP/p97 = Mm-VCP/p97 (Mus musculus, UniProt Q01853); assay: NADH-coupled steady-state ATPase assay, Mm-VCP/p97; type: biochemical, M. musculus
[6] = single-molecule, 0-50 μM compound

Chain of Sc-DynGST (P36022 1219-4092 limits assumed): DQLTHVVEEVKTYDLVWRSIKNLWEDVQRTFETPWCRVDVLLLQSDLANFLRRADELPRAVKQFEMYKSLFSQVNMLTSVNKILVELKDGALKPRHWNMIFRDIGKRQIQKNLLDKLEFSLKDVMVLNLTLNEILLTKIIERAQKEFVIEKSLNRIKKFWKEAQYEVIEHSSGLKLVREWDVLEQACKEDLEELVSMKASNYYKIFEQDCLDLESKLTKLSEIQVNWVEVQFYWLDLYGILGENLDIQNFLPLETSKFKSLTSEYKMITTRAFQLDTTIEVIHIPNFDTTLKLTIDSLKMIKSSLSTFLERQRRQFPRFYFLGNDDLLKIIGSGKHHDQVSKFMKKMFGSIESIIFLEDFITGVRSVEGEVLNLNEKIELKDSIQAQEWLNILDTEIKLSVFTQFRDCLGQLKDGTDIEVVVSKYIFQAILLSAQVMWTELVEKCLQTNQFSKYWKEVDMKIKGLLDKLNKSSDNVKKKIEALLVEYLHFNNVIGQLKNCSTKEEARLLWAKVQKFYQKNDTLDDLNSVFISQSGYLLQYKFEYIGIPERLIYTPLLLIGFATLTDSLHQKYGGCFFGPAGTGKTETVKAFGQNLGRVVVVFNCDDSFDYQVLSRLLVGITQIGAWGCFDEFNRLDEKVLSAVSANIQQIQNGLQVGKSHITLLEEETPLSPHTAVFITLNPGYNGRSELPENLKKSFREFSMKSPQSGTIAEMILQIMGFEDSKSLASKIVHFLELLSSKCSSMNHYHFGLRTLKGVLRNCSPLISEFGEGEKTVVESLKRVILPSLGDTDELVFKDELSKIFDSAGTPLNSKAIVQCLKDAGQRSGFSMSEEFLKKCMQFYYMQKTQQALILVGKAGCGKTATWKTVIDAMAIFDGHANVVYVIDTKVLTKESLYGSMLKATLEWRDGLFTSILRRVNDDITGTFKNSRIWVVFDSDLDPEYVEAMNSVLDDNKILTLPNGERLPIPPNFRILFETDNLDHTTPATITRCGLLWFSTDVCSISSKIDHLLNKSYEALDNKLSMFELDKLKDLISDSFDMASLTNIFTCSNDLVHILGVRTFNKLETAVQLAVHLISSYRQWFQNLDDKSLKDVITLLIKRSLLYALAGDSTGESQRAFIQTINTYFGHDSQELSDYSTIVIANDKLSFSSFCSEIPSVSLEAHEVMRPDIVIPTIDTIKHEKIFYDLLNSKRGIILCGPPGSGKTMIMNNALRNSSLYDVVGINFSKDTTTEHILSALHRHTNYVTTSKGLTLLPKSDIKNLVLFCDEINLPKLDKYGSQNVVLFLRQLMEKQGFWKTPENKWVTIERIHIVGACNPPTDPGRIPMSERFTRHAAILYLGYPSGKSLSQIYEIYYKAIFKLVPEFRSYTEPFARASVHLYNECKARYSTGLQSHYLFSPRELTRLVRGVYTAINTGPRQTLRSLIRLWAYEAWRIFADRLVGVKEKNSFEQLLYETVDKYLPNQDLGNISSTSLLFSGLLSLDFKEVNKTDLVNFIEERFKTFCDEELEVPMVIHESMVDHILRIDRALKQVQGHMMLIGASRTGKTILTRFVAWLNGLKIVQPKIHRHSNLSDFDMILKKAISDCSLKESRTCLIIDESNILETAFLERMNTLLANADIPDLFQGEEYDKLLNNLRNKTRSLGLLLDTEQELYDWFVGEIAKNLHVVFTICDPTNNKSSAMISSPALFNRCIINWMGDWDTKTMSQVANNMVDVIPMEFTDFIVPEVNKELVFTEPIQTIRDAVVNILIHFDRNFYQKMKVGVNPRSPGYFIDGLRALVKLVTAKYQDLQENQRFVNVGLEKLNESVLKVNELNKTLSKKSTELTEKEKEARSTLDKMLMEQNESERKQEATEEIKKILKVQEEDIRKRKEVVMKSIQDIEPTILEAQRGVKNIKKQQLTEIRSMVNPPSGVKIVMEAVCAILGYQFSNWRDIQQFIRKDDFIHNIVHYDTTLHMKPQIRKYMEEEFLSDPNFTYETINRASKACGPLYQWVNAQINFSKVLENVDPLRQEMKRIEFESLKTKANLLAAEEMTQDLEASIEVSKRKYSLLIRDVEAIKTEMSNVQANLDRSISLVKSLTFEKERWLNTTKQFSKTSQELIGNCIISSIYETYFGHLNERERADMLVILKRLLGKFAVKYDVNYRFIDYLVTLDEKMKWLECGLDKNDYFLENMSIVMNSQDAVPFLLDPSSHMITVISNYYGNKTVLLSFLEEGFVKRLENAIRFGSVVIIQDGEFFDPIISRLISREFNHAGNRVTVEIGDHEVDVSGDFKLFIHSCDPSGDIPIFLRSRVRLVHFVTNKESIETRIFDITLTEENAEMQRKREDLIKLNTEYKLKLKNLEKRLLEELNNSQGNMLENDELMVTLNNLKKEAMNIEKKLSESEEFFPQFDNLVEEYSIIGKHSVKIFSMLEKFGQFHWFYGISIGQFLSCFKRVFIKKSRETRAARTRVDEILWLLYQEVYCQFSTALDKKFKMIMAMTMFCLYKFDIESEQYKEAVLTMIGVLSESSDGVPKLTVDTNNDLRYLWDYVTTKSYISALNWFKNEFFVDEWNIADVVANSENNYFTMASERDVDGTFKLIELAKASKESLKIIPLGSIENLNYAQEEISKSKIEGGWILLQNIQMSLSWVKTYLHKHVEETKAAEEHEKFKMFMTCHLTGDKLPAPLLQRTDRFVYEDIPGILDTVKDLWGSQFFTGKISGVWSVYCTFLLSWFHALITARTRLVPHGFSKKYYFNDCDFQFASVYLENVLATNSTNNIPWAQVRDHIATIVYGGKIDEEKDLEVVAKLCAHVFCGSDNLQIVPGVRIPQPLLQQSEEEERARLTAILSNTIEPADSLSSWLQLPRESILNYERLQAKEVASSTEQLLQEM
Chain of GFP-Sc-Dyn (P36022 1219-4092): as the sequence (P36022 1219-4092 limits assumed) above
Chain of Mm-VCP/p97 (Q01853 whole entry): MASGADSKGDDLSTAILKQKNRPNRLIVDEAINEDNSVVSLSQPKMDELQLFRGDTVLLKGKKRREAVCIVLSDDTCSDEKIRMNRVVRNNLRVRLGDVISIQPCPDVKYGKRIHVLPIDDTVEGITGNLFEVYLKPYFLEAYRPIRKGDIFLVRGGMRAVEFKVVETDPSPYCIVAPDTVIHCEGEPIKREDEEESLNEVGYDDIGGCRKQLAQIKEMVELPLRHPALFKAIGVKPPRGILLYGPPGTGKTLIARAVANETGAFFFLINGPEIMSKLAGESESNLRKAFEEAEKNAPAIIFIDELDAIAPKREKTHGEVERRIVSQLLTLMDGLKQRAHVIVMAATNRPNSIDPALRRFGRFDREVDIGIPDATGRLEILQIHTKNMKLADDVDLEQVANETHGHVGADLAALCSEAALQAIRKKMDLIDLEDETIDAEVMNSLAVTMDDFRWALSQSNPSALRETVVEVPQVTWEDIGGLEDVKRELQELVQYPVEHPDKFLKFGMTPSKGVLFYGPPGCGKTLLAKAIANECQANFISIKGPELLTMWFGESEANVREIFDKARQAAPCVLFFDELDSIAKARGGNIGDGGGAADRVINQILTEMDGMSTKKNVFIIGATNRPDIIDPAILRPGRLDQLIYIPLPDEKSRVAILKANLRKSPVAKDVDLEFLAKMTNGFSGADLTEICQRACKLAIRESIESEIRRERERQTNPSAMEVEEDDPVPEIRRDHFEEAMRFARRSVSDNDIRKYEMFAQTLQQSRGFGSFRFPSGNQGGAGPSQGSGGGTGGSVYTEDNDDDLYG
T1 sequence (P36022 1219-4092 E2819Q): as the sequence (P36022 1219-4092 limits assumed) above, with E1601Q counted along it
Chain of Xl-katanin (Q9PUL2 whole entry): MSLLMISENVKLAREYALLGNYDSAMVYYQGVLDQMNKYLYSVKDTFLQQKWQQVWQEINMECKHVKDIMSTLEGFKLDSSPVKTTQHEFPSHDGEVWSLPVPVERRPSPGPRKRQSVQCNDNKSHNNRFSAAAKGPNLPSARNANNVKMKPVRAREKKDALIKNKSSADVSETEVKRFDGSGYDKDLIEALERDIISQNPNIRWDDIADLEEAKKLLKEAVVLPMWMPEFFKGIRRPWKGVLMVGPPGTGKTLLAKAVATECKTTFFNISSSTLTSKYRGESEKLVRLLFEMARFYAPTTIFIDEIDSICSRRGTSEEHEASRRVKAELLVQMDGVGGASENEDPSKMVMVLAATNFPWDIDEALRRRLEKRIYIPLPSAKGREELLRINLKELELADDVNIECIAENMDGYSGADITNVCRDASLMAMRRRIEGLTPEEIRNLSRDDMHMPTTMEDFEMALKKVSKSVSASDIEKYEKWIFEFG
Chain of GFP-Sc-Dyn AAA3 E/Q (E2488Q) (Saccharomyces cerevisiae, UniProt P36022, E2488Q) (P36022 1219-4092 E2488Q): as the sequence (P36022 1219-4092 limits assumed) above, with E1270Q counted along it

N#Cc1c(C2(c3ccc(Cl)cc3)CC2)nn2c(=O)c(Oc3cccc(Br)c3)c[nH]c12 [compound 20, 6-(3-bromophenoxy)-2-[1-(4-chlorophenyl)cyclopropyl]-7-oxo-4H-pyrazolo[1,5-a]pyrimidine-3-carbonitrile]
IC50 fold lower than that of GFP-Sc-Dyn, AAA3 E/Q mutant [1]: ~ 2 fold | IC50 [2]: 8.2 ± 1.4 µM | IC50 fold lower than that of GFP-Sc-Dyn, AAA4 E/Q mutant [3]: ~ 5 fold | IC50 [4]: 2.9 ± 0.3 µM | EC50 (Sc-DynGST): 12.7 ± 2.5 µM | Pausing during processive runs (in words) (Sc-DynGST; single-molecule): no significant pausing | Effect on dynein processivity (run length) (in words) (Sc-DynGST; [6]): little to no effect | Effect on dynein velocity (in words) (Sc-DynGST; [6]): little to no effect | FNorm, GFP-Sc-Dyn (MST) (GFP-Sc-Dyn; 12.5 μM compound, AMPPNP 100 μM): 0.8 ± 2 | FNorm, GFP-Sc-Dyn (MST) (GFP-Sc-Dyn; 12.5 μM compound, AMPPNP 1 mM): 1.9 ± 1.2 | ΔFNorm, GFP-Sc-Dyn (MST) (GFP-Sc-Dyn; 12.5 μM compound): 3.0 ± 5.0 | FNorm, GFP-Sc-Dyn (MST) (GFP-Sc-Dyn; 25 μM compound, AMPPNP 100 μM): 2.4 ± 2.3 | FNorm, GFP-Sc-Dyn (MST) (GFP-Sc-Dyn; 25 μM compound, AMPPNP 1 mM): 0.1 ± 1 | ΔFNorm, GFP-Sc-Dyn (MST) (GFP-Sc-Dyn; 25 μM compound): 6.7 ± 5.2 | ΔFNorm lower than that of the WT control (GFP-Sc-Dyn; 50 μM compound 20, AMPPNP 1 mM): ~ 93% | FNorm, GFP-Sc-Dyn (MST) (GFP-Sc-Dyn; 50 μM compound, AMPPNP 100 μM): 9.3 ± 2.3 | FNorm, GFP-Sc-Dyn (MST) (GFP-Sc-Dyn; 50 μM compound, AMPPNP 1 mM): 1.2 ± 2 | ΔFNorm, GFP-Sc-Dyn (MST) (GFP-Sc-Dyn; 50 μM compound): 16 ± 2.8 | EC50 (GFP-Sc-Dyn; EC50, binding to GFP-Sc-Dyn (MST), mean ± 95% CI, n=9, Figures 5D-E): 70 ± 31 µM | EC50 (GFP-Sc-Dyn; EC50, binding to WT GFP-Sc-Dyn (MST), mean ± 95% CI, n=4, Figure 5N, compared with V2391S/M2732S mutant): 36 ± 7.8 µM | Hill slope, binding to GFP-Sc-Dyn (MST) (GFP-Sc-Dyn; mean ± 95% CI, n=9): 1.7 ± 0.6 | EC50 [5]: > 200 µM | IC50 (Sc-Dyn-lyso): 15 ± 3.1 µM | Reduction of ATPase activity, Xl-katanin (Xl-katanin; 20 μM, 1 mM MgATP): < 25% | Percent steady-state ATPase activity, Xl-katanin (Xl-katanin; compound 20 μM, mean ± SD, n=3): 76 ± 9.0% | Percent steady-state ATPase activity, Hs-FIGL (Hs-FIGL1; compound 20 μM, mean ± SD, n=3): 15 ± 11% | inhibition at 20 µM (Hs-FIGL1; read-out: Inhibition of ATPase activity, Hs-FIGL1): ~85% | Reduction of ATPase activity, Mm-VCP (Mm-VCP/p97; 20 μM, 1 mM MgATP): < 25% | Percent steady-state ATPase activity, Mm-p97 (Mm-VCP/p97; compound 20 μM, mean ± SD, n=3): 99 ± 7.9%
